Assay outcomes: PubChem BioAssay, several laboratories
HUVEC prolif 384: human endothelial cell proliferation inhibition; HUVEC proliferation, CellTiter-Glo luminescence, 72 h; active compounds read low; viability, % at 10 µM (by protocol); actives 1.1% (n = 86,000);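 active means viability at or below 30%; inactive means viability above 30%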
H69AR inhibit: growth inhibitors of human H69AR lung tumor cells; viability, % at 10 µM; H69AR lung tumor viability, ATP luminescence, 72 h; active compounds read low; actives 6% (n = 85,000);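 active means viability at or below 40%; inactive means viability above 40%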;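 further: multidrug resistant small cell line overexpressing MRP-1 efflux transporter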
Lung fibro prol: blocks proliferation of human lung fibroblasts; LL 47 human lung fibroblast viability, ATP luminescence; active compounds read low; viability, % at 10 µM; actives 1.1% (n = 85,000);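 active means viability at or below 50% in the single dose screen; inactive means viability above 50%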;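 further: compound exposure lasted 72 h before the ATP readout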
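Times – overnight cell rest, 72 h compound treatment at 37 °C · Test system – human lung fibroblast line LL 47, low passage · Amount – 1,150 cells in each well · Controls – cell-only wells, no compound · Doses – 0.1% DMSO in all compound wells · Measured by – CellTiter-Glo luminescence · Buffer or medium – IMEM plus 15% FBS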
ERa SRC1 pot: enhances coactivator binding to human estrogen receptor alpha | P03372 | TR-FRET ERalpha-LBD/SRC-Cy5 coactivator binding, 2 h; 100 = basal binding, no effect | actives 1.3% (n = 86,000) | coactivator binding (% of control), % at 25.6 µM | AID 639; in the data active means activity above about 200%;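 further: binding measured in presence of low estradiol as agonist stimulus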
ERa SRC1 inh: ER-alpha (human) coactivator binding inhibition | P03372 | TR-FRET ER-alpha LBD / SRC-1 peptide, estradiol-bound | inhibition, % at 25.6 µM | actives 1.7% (n = 86,000) | AID 629; in the data active means inhibition above about 50%
ERb SRC1 inh: blocks coactivator binding to human estrogen receptor beta. Q92731. TR-FRET ER-beta LBD / SRC1-Cy5 peptide binding; receptor agonist-loaded with 1 µM estradiol. inhibition, % at 25.6 µM. actives 1.3% (n = 86,000);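 active means compounds whose percent inhibition of the receptor-coactivator binding signal exceeds about 50% in the single-dose screen, limit read from the data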
A number is an active result; . = inactive; / = not tested or not shown; [ ] = remark or other dose. Hits are enriched below; roughly 9.2% of the tested compounds scored in any of these assays.

SMILES	HUVEC prolif 384	H69AR inhibit	Lung fibro prol	ERa SRC1 pot	ERa SRC1 inh	ERb SRC1 inh
CCn1c(SC(C)C(=O)O)nc2sc3c(c2c1=O)CCC3 (configuration not stated)	.	.	.	.	93[fluorescence artefact?]	92[fluorescence artefact?]
CCOC(=O)c1ccc(NC(=O)CN2C(=O)C3C4C=CC(C4)C3C2=O)cc1 (configuration not stated)	.	35	.	.	.	.
Cc1ccc(-c2nnn(CC(=O)N(Cc3cccs3)C(C(=O)NC3CCCC3)c3ccco3)n2)o1 (configuration not stated)	.	.	.	.	.	.
Clc1ccc(-n2nnnc2Sc2ncnc3sccc23)cc1	4.6	2.0	48	.	.	.
CCOc1cccc(NC(=O)C2CC(=O)N(C)C2)c1 (configuration not stated)	.	.	.	.	.	.
CCCc1nc2ccccc2c(=O)n1/N=C/c1c(C)[nH]n(-c2ccc(C)cc2)c1=O	.	27.1	.	.	.	.
COc1ccc2[nH]cc(C(=O)CN3CCCCC3)c2c1	.	.	.	.	.	.
CCOC(=O)C1CCN(C(=O)c2oc3ccc(S(=O)(=O)N4CC(C)CC(C)C4)cc3c2C)CC1 (configuration not stated)	.	.	.	.	.	.
CCOc1ccccc1-n1nnnc1SCC(=O)NC(=O)NCc1ccco1	.	.	.	.	77[fluorescence artefact?]	62
Cn1c(COc2ccc3ccccc3c2)nnc1SCC(=O)OC1CCCCC1	.	.	.	.	.	.
O=C(O)c1ccc(-c2cccc(Cl)c2)o1	.	.	.	.	.	.
Cc1nc(CC(=O)c2c(C)cc(O)cc2O)cs1	.	.	.	.	.	.
CC(=O)/C(=C/N(C)C)Sc1ccc(C)cc1	.	.	.	.	.	.
COc1cc2[nH]c(=S)n(Cc3ccco3)c(=O)c2cc1OC	.	.	.	.	.	.
O=C(NCc1ccco1)c1nn2c(C(F)(F)F)cc(-c3cccs3)nc2c1Br	.	32.4	.	.	59.2	.
Cn1c(SCc2nn[nH]n2)nc2c1c(=O)n(Cc1ccccc1Cl)c(=O)n2C	.	.	.	.	.	.
Cc1cc(-c2ccccc2)nc2cc(C(=O)N(Cc3ccccc3)Cc3ccccc3)nn12	26	40	.	204	.	.
COc1ccc2c(c1)C(C)=CC(C)(C)N2C(=O)CSc1nnc(-c2ccc(C)cc2)o1	.	.	.	.	.	.
COc1cccc(=O)c2c(C)n(C)c(C)c12	.	.	.	.	.	51[fluorescence artefact?]
CCOC(=O)C1=C(O)/C(=C/c2ccc(CNC(=O)C(=O)Nc3ccc(C)cc3)o2)N=C1C	2.3	36	7.4	.	55[fluorescence artefact?]	.
N#Cc1c(C(F)(F)F)cc(-c2ccccc2)nc1SCc1nc(N)nc(N2CCOCC2)n1	.	20.7	.	361.9[fluorescence artefact?]	62.1	.
COC(=O)c1ccc(Oc2nc(C(N)=O)cc(-c3ccccc3)n2)cc1	.	12	.	264[fluorescence artefact?]	.	.
Cc1ccc(NC(=O)COc2ccc(-n3cnnn3)cc2)cc1C	.	.	.	.	74[fluorescence artefact?]	69
CC1=C(C(=O)N2CCCCC2)C(c2cccs2)NC(=O)N1 (configuration not stated)	.	.	/	.	.	.
CCOC(=O)Cc1csc(NC(=O)CC(C)(C)C)n1	.	.	.	.	.	.
COCc1cc(CN2CCCC2)c(O)c2ncccc12	.	23.1	3.3	.	.	.
O=C(/C=C(\O)c1ccc(Cl)cc1)C(=O)NNC(=O)C(O)(c1ccccc1)c1ccccc1	.	24.0	.	.	.	.
Cc1sc(NC(=O)c2ccco2)c(C(c2cccnc2)N2CCCC2)c1C (configuration not stated)	.	.	.	.	.	.
CCSc1nnc(Cc2cc(=O)[nH]c(=O)[nH]2)n1-c1cc(C)ccc1C	.	.	.	.	.	70
